{"source": "ChEMBL document CHEMBL1136742", "about": "“New isomeric azine-bridged dinuclear platinum(II) complexes circumvent cross-resistance to cisplatin” (J Med Chem, 2003)", "format_in_all_cases": "functional, cell-based", "key": {"MCF7": {"tested_on": "MCF7", "assay": "In vitro cytotoxicity against human tumor MCF-7 cell line (breast cancer)", "in_short": "(§1)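 Cells kept in log-phase culture in RPMI 1640 with Hepes and phenol red, 10% FCS, penicillin 100 IU/mL and streptomycin 100 µg/mL. Complexes dissolved in water and diluted in full medium, then added after 48 h preincubation in 96-well plates. Incubation 120 h at 37 °C, 8.5% CO2. IC50 read by sulforhodamine-B microculture test.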"}, "M19-MEL": {"tested_on": "M19-MEL", "assay": "In vitro cytotoxicity against human tumor M19 cell line (melanoma cancer)", "in_short": "as §1"}, "NCI-H226": {"tested_on": "NCI-H226", "assay": "In vitro cytotoxicity against human tumor H226 cell line (nonsmall cell lung cancer)", "in_short": "as §1"}, "IGROV-1": {"tested_on": "IGROV-1", "assay": "In vitro cytotoxicity against human tumor IGROV cell line (ovarian cancer)", "in_short": "as §1"}, "A498": {"tested_on": "A498", "assay": "In vitro cytotoxicity against human tumor A498 cell line (renal cancer)", "in_short": "as §1"}, "L1210 [1]": {"tested_on": "L1210", "assay": "In vitro cytotoxicity against mouse tumor L1210 cell line (sensitive to Cisplatin)", "in_short": "(§2)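 Suspension culture in RPMI 1640 with 10% heat-inactivated fetal calf serum, no antibiotics, 37 °C, 5% CO2. Cells seeded at 10^5 cells/mL in 96-well plates and exposed 48 h to a range of platinum complex concentrations. MTT added, 4 h at 37 °C, then wash with PBS. Dye taken up in 2-propanol, absorbance read at 570 nm. IC50 taken as 50% absorbance drop versus drug-free control.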"}, "EVSA-T": {"tested_on": "EVSA-T", "assay": "In vitro cytotoxicity against human tumor EVSA-T cell line (breast cancer)", "in_short": "as §1"}, "WiDr": {"tested_on": "WiDr", "assay": "In vitro cytotoxicity against human tumor WIDR cell line (colon cancer)", "in_short": "as §1"}, "L1210 [2]": {"tested_on": "L1210", "assay": "Ratio of in vitro cytotoxicity against mouse tumor L1210 cell line (resistant to Cisplatin) to that of sensitive L1210 cell line", "in_short": "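Resistant and sensitive L1210 cells in suspension culture, RPMI 1640 with 10% heat-inactivated FCS, no antibiotics, 37 °C, 5% CO2. Cells seeded at 10^5 cells/mL and exposed 48 h to platinum complexes. MTT read at 570 nm after solubilizing in 2-propanol. IC50 is 50% absorbance drop versus control; ratio is resistant IC50 over sensitive IC50.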"}, "L1210 [3]": {"tested_on": "L1210", "assay": "In vitro cytotoxicity against mouse tumor L1210 cell line (resistant to Cisplatin)", "in_short": "as §2"}}}
{"substance": "CISPLATIN [listing 1 of 2 here]", "values": [{"measurement": "IC50", "setting": "MCF7", "value": 2.3, "unit": "µM"}, {"measurement": "IC50", "setting": "M19-MEL", "value": 1.9, "unit": "µM"}, {"measurement": "IC50", "setting": "NCI-H226", "value": 10.9, "unit": "µM"}, {"measurement": "IC50", "setting": "IGROV-1", "value": 0.6, "unit": "µM"}, {"measurement": "IC50", "setting": "A498", "value": 7.5, "unit": "µM"}, {"measurement": "IC50", "setting": "L1210 [1]", "value": 2.2, "unit": "µM"}, {"measurement": "IC50", "setting": "EVSA-T", "value": 1.4, "unit": "µM"}, {"measurement": "IC50", "setting": "WiDr", "value": 3.2, "unit": "µM"}]}
{"substance": "CISPLATIN [listing 2 of 2 here]", "values": [{"measurement": "Ratio", "setting": "L1210 [2]", "value": 6.6}]}
{"substance": "[{cis-Pt(NH3)2Cl}2(-pdn)](NO3)2 [listing 1 of 2 here]", "values": [{"measurement": "IC50", "setting": "MCF7", "value": 23, "unit": "µM"}, {"measurement": "IC50", "setting": "M19-MEL", "value": 7.2, "unit": "µM"}, {"measurement": "IC50", "setting": "NCI-H226", "value": "> 85.2", "unit": "µM"}, {"measurement": "IC50", "setting": "IGROV-1", "value": 0.2, "unit": "µM"}, {"measurement": "IC50", "setting": "A498", "value": 53, "unit": "µM"}, {"measurement": "IC50", "setting": "L1210 [1]", "value": 5.7, "unit": "µM"}, {"measurement": "IC50", "setting": "EVSA-T", "value": "> 85.2", "unit": "µM"}, {"measurement": "IC50", "setting": "WiDr", "value": 13.3, "unit": "µM"}, {"measurement": "IC50", "setting": "L1210 [3]", "value": 21.3, "unit": "µM"}]}
{"substance": "[{cis-Pt(NH3)2Cl}2(-pdn)](NO3)2 [listing 2 of 2 here]", "values": [{"measurement": "Ratio", "setting": "L1210 [2]", "value": 3.7}]}
{"substance": "[{cis-Pt(NH3)2Cl}2(-pzn)](NO3)2 [listing 1 of 2 here]", "values": [{"measurement": "IC50", "setting": "MCF7", "value": 17, "unit": "µM"}, {"measurement": "IC50", "setting": "M19-MEL", "value": 20.9, "unit": "µM"}, {"measurement": "IC50", "setting": "NCI-H226", "value": "> 85.2", "unit": "µM"}, {"measurement": "IC50", "setting": "IGROV-1", "value": 1, "unit": "µM"}, {"measurement": "IC50", "setting": "A498", "value": 63.5, "unit": "µM"}, {"measurement": "IC50", "setting": "L1210 [1]", "value": 1, "unit": "µM"}, {"measurement": "IC50", "setting": "EVSA-T", "value": 47, "unit": "µM"}, {"measurement": "IC50", "setting": "WiDr", "value": 2.4, "unit": "µM"}, {"measurement": "IC50", "setting": "L1210 [3]", "value": 3.5, "unit": "µM"}]}
{"substance": "[{cis-Pt(NH3)2Cl}2(-pzn)](NO3)2 [listing 2 of 2 here]", "values": [{"measurement": "Ratio", "setting": "L1210 [2]", "value": 3.5}]}
{"substance": "[{cis-Pt(NH3)2Cl}2(-pzn)]Cl2 [listing 1 of 2 here]", "values": [{"measurement": "IC50", "setting": "MCF7", "value": 15.5, "unit": "µM"}, {"measurement": "IC50", "setting": "M19-MEL", "value": 21.4, "unit": "µM"}, {"measurement": "IC50", "setting": "NCI-H226", "value": "> 91.9", "unit": "µM"}, {"measurement": "IC50", "setting": "IGROV-1", "value": 0.8, "unit": "µM"}, {"measurement": "IC50", "setting": "A498", "value": 54.1, "unit": "µM"}, {"measurement": "IC50", "setting": "L1210 [1]", "value": 1.2, "unit": "µM"}, {"measurement": "IC50", "setting": "EVSA-T", "value": 42.5, "unit": "µM"}, {"measurement": "IC50", "setting": "WiDr", "value": 2, "unit": "µM"}, {"measurement": "IC50", "setting": "L1210 [3]", "value": 2.5, "unit": "µM"}]}
{"substance": "[{cis-Pt(NH3)2Cl}2(-pzn)]Cl2 [listing 2 of 2 here]", "values": [{"measurement": "Ratio", "setting": "L1210 [2]", "value": 2.1}]}
